Experiments:
Rattus norvegicus = assay: Oral dose which produces a 30 mmHg drop of systolic blood pressure (calculated on regression line); assay type: functional; conditions: Artery
How it was run: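 Groups of three male conscious spontaneously hypertensive rats; compound suspended in aqueous 0.5% methocel and given by gavage at 2 mL/kg. Systolic pressure measured by indirect tail-cuff before and 2 and 4 h after dosing, following 20 min warming at 37 °C. The dose giving a 30 mmHg fall was read from the regression line of maximum fall against log dose.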

[1] = Partition coefficient (logD7.4); conditions: octanol/water, pH 7.4
Canis familiaris [2] = assay: Effect of compound (given intravenously) on systolic blood pressure in conscious renal hypertensive dogs at 20 h; assay type: functional, Canis lupus familiaris, Artery
How it was run: (§1)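 Groups of four conscious mongrel renal hypertensive dogs; compound dissolved in distilled water and given intravenously at 0.5 mL/kg (1 mg/kg or 0.3 mg/kg in the time-course table). Systolic pressure and heart rate measured indirectly at the tail with a sensor and pressure cuff, at 0, 4, 6, 8, 10, 12 and 20 h. Values are mean ± SE of four animals.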

Canis familiaris [3] = assay: Effect of compound (given intravenously) on systolic blood pressure in conscious renal hypertensive dogs at 10 h; assay type: functional, Canis lupus familiaris, Artery; how it was run: as §1
Canis familiaris [4] = assay: Effect of compound (given intravenously) on heart rate in conscious renal hypertensive dogs at 0 h; assay type: functional, Canis lupus familiaris; how it was run: as §1
Canis familiaris [5] = assay: Effect of compound (given intravenously) on systolic blood pressure in conscious renal hypertensive dogs at 4 h; assay type: functional, Canis lupus familiaris, Artery; how it was run: as §1
Canis familiaris [6] = assay: Effect of compound (given intravenously) on systolic blood pressure in conscious renal hypertensive dogs at 6 h; assay type: functional, Canis lupus familiaris, Artery; how it was run: as §1
Canis familiaris [7] = assay: Effect of compound (given intravenously) on systolic blood pressure in conscious renal hypertensive dogs at 12 h; assay type: functional, Canis lupus familiaris, Artery; how it was run: as §1
Canis familiaris [8] = assay: Effect of compound (given intravenously) on heart rate in conscious renal hypertensive dogs at 4 h; assay type: functional, Canis lupus familiaris; how it was run: as §1
Canis familiaris [9] = assay: Effect of compound (given intravenously) on heart rate in conscious renal hypertensive dogs at 12 h; assay type: functional, Canis lupus familiaris; how it was run: as §1
Canis familiaris [10] = assay: Effect of compound (given intravenously) on systolic blood pressure in conscious renal hypertensive dogs at 0 h; assay type: functional, Canis lupus familiaris, Artery; how it was run: as §1
Canis familiaris [11] = assay: Effect of compound (given intravenously) on heart rate in conscious renal hypertensive dogs at 10 h; assay type: functional, Canis lupus familiaris; how it was run: as §1
Canis familiaris [12] = assay: Effect of compound (given intravenously) on heart rate in conscious renal hypertensive dogs at 20 h; assay type: functional, Canis lupus familiaris; how it was run: as §1
Canis familiaris [13] = assay: Effect of compound (given intravenously) on systolic blood pressure in conscious renal hypertensive dogs at 8 h; assay type: functional, Canis lupus familiaris, Artery; how it was run: as §1
Canis familiaris [14] = assay: Effect of compound (given intravenously) on heart rate in conscious renal hypertensive dogs at 8 h; assay type: functional, Canis lupus familiaris; how it was run: as §1
Canis familiaris [15] = assay: Effect of compound (given intravenously) on heart rate in conscious renal hypertensive dogs 6 h; assay type: functional, Canis lupus familiaris; how it was run: as §1

For `Cc1ccc(C)n1Nc1ccc(N(CCO)CCO)nn1`, the ED30 (Rattus norvegicus) was > 100 mg/kg.
With `CCOCCN(CCOCC)c1ccc(Nn2c(C)ccc2C)nn1` the ED30 (Rattus norvegicus) was 2 mg/kg.
For `Cc1ccc(C)n1Nc1ccc(N(CCO)CC(C)O)nn1` (stereo not drawn), the ED30 (Rattus norvegicus) was > 100 mg/kg.
For `Cc1ccc(C)n1Nc1nnc(N2CCOCC2)c2c1CCCC2`, the ED30 (Rattus norvegicus) was ~33 mg/kg.
`Cc1ccc(C)n1Nc1ccc(N2CCC(O)CC2)nn1` showed an ED30 (Rattus norvegicus) of 12.6 mg/kg.
With `Cc1ccc(C)n1Nc1ccc(N2CCCC2)nn1` the ED30 (Rattus norvegicus) was > 100 mg/kg.
Work on `CN(c1ccc(N2CCOCC2)nn1)n1cccc1` yielded an ED30 (Rattus norvegicus) of 16.5 mg/kg.
`CCc1ccc(CC)n1Nc1ccc(N2CCOCC2)nn1` gave a logD [1] of 2.71 and an ED30 (Rattus norvegicus) of 15.4 mg/kg.
`Cc1ccc(C)n1Nc1ccc(N2CCN(C)CC2)nn1` gave an ED30 (Rattus norvegicus) of ~43 mg/kg.
Work on `COCCN(C)c1ccc(Nn2c(C)ccc2C)nn1` yielded a logD [1] of 2.16 and an ED30 (Rattus norvegicus) of 7 mg/kg.
For `CCN(CC)c1ccc(Nn2c(C)ccc2C)nn1`, the ED30 (Rattus norvegicus) was 3.9 mg/kg.
Work on `Cc1ccc(C)n1Nc1ccc(N(CC(C)O)CC(C)O)nn1` (stereo not drawn) yielded an ED30 (Rattus norvegicus) of ~54 mg/kg.
`CC(=O)N(c1ccc(N2CCOCC2)nn1)n1c(C)ccc1C` gave a logD [1] of 1.64 and an ED30 (Rattus norvegicus) of 11.8 mg/kg.
`Cc1ccc(C)n1Nc1ccc(N(C)C)nn1` gave an ED30 (Rattus norvegicus) of ~22 mg/kg.
`Cc1ccc(C)n1Nc1nnc(N2CCOCC2)c2ccccc12` gave an ED30 (Rattus norvegicus) of ~91 mg/kg.
`Cc1ccc(C)n1Nc1ccc(N2C(C)COCC2C)nn1` (stereo not drawn) gave an ED30 (Rattus norvegicus) of 18.5 mg/kg.
`Cc1ccc(C)n1Nc1ccc(N2CCSCC2)nn1` showed an ED30 (Rattus norvegicus) of ~25 mg/kg.
`Cc1ccc(C)n1Nc1ccc(N2CCCCC2)nn1` gave an ED30 (Rattus norvegicus) of 10 mg/kg.
Molecule `Cc1ccc(C)n1Nc1ccc(N2CCNCC2)nn1` has an ED30 (Rattus norvegicus) of 30 mg/kg.
`Cc1ccc(C)n1Nc1nnc(N2CCC(O)CC2)c2ccccc12` gave an ED30 (Rattus norvegicus) of ~33 mg/kg.
With `COCCN(CCOC)c1ccc(Nn2c(C)ccc2C)nn1` the ED30 (Rattus norvegicus) was 2.7 mg/kg.
With `Cc1cc(N2CCOCC2)nnc1Nn1c(C)ccc1C` the ED30 (Rattus norvegicus) was ~26 mg/kg.
For `c1ccn(Nc2ccc(N3CCOCC3)nn2)c1`, the ED30 (Rattus norvegicus) was > 100 mg/kg.
With `C=CCN(CC=C)c1ccc(Nn2c(C)ccc2C)nn1` the ED30 (Rattus norvegicus) was 11.4 mg/kg.
`Cc1ccc(C)n1N(C)c1ccc(N2CCOCC2)nn1` gave a logD [1] of 2.21 and an ED30 (Rattus norvegicus) of 15.8 mg/kg.
For `Cc1ccc(C)n1Nc1ccc(N(C)CC(C)O)nn1` (stereo not drawn), the ED30 (Rattus norvegicus) was 7.7 mg/kg.
With `Cc1c(Nn2c(C)ccc2C)nnc(N2CCOCC2)c1C` the ED30 (Rattus norvegicus) was 35 mg/kg.
Molecule `NNc1nncc2ccccc12` [HYDRALAZINE] has a Pressure (Canis familiaris [2]) of 188 mmHg, a Pressure (Canis familiaris [3]) of 188 mmHg and a Heart rate (Canis familiaris [4]) of 78 beats min-1. It also gave a Pressure (Canis familiaris [5]) of 135 mmHg, a Pressure (Canis familiaris [6]) of 138 mmHg and a Pressure (Canis familiaris [7]) of 190 mmHg. The Heart rate (Canis familiaris [8]) was 128 beats min-1, the Heart rate (Canis familiaris [9]) was 118 beats min-1 and the Pressure (Canis familiaris [10]) was 188 mmHg. The Heart rate (Canis familiaris [11]) was 125 beats min-1, the Heart rate (Canis familiaris [12]) was 115 beats min-1 and the Pressure (Canis familiaris [13]) was 148 mmHg.
With `Cc1ccc(C)n1Nc1ccc(N2CCOCC2)nn1.Cl` [MOPIDRALAZINE HYDROCHLORIDE] the Pressure (Canis familiaris [2]) was 187 mmHg, the Pressure (Canis familiaris [3]) was 147 mmHg and the Heart rate (Canis familiaris [4]) was 80 beats min-1. For the same molecule, the Heart rate (Canis familiaris [14]) was 110 beats min-1, the Pressure (Canis familiaris [5]) was 168 mmHg and the Pressure (Canis familiaris [6]) was 150 mmHg. The Pressure (Canis familiaris [7]) was 165 mmHg, the Heart rate (Canis familiaris [8]) was 92 beats min-1 and the Heart rate (Canis familiaris [9]) was 105 beats min-1. The Pressure (Canis familiaris [10]) was 190 mmHg, the Heart rate (Canis familiaris [15]) was 100 beats min-1 and the Heart rate (Canis familiaris [11]) was 107 beats min-1. The Heart rate (Canis familiaris [12]) was 105 beats min-1, the ED30 (Rattus norvegicus) was 3.9 mg/kg and the Pressure (Canis familiaris [13]) was 140 mmHg.
